# The list is not random: actives were taken first. Their share in the collection is about 0.79%.
# bIAP inh: bovine intestinal alkaline phosphatase inhibitors, primary screen, selectivity assay for TNAP inhibitor project, biochemical, bovine IAP, CDP-star luminescence; purified bovine IAP, 30 min; inhibition, % at 20 µM; 190,000 tested, under 10 active; AID 1019, 2008;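 active = over 50% inhibition of intestinal alkaline phosphatase at 20 µM in the single-dose screen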
#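 test system = bovine IAP enzyme | medium = DEA buffer 100 mM, pH 9.8, with MgCl2 1.0 mM, ZnCl2 0.02 mM | detection = luminescence | dosing = single compound dose of 20 µM, 2% DMSO final | incubation = 30 min reaction at room temperature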
# hIAP inh: human IAP inhibitors, primary screen, biochemical, luminescence, uHTS; Intestinal-type alkaline phosphatase (Homo sapiens), P09923; purified IAP, CDP-Star luminescence, 30 min; inhibition, % at 10 µM; actives 0.12% (n = 330,000);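 active = inhibition reaching a set limit with compound at 10 µM in the primary screen, cut at about 35% in these data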
# Target sequence (P09923 whole entry, looked up): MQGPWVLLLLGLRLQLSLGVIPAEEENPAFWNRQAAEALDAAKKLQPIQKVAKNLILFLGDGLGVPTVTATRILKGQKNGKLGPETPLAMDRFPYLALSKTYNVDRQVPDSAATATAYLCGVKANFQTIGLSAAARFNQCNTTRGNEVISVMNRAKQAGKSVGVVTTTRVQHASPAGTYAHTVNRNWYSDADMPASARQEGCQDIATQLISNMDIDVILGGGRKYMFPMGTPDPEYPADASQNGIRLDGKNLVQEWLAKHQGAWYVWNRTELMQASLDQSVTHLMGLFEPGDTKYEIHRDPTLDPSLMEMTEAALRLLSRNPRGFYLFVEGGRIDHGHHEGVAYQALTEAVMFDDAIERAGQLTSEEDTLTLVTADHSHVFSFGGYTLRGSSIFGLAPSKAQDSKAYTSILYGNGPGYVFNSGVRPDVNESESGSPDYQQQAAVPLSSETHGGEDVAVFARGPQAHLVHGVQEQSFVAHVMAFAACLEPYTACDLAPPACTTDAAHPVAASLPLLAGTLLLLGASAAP
# mIAP act: activators of mouse IAP, primary screen, biochemical, luminescence, uHTS. muIAP, CDP-Star luminescence, 30 min; active compounds read high; 1 = vehicle-only enzyme signal, 0 = enzyme-free wells. activation factor at 10 µM. actives 0.24% (n = 330,000). AID 2805, 2010;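 active = activation factor of at least 2 at 20 µM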
#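 also added = chemiluminescent substrate CDP-Star | test system = mouse IAP enzyme | signal = chemiluminescence readout | compound = DMSO-dissolved test compounds | incubation = 30 min at room temperature | benchmarks = DMSO wells, no-enzyme wells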
# bIAP activator: bovine intestinal alkaline phosphatase activators, primary screen, biochemical, bovine IAP, CDP-star luminescence; purified bovine IAP, 30 min; active compounds read high; fold of DMSO-control signal, blank-subtracted; activation factor at 20 µM; actives 0.17% (n = 200,000);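 active = activation factor of 2 or more at 20 µM, a signal rise over negative controls twice the positive control's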
# mIAP inh: inhibitors of mouse IAP, primary screen, biochemical, luminescence, uHTS; intestinal alkaline phosphatase [Mus musculus]; purified mouse IAP, CDP-Star luminescence, 30 min; inhibition, % at 10 µM; actives 0.2% (n = 330,000);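 active = inhibition of at least 40% at 10 µM in the primary screen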
# hIAP act: human IAP activators, primary screen, biochemical, luminescence, uHTS; activation factor at 10 µM; purified human IAP, CDP-Star luminescence, 30 min; active compounds read high; 1 = vehicle-only enzyme, 0 = enzyme-free background; Intestinal-type alkaline phosphatase (Homo sapiens), P09923; actives 0.16% (n = 330,000); AID 2524, 2010;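 active = activation factor of the enzyme at least 2-fold when tested at 20 µM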
# Numbers stand for hits; 0 = inactive; - = not tested or not shown.
SMILES,bIAP inh,hIAP inh,mIAP act,bIAP activator,mIAP inh,hIAP act
Cc1ccc2nc(NCc3ccccc3)[nH]c2c1,0,-,-,2.8,-,-
NS(=O)(=O)c1ccc(-c2ccc(C=O)o2)cc1,0,0,0,0,0,0
CCOc1ccccc1NC(=O)C(Sc1nnnn1C)c1ccccc1 (configuration not stated),0,0,0,0,0,0
CCCn1c(C(O)c2ccc(C)cc2)nc2ccccc21 (configuration not stated),-,0,0,-,0,0
CCCCc1ccc(NC(=S)NCc2ccc(OC)cc2)cc1,0,0,2.5,0,0,0
C[C@H](CO)N1C[C@H](C)[C@@H](CN(C)C(=O)NC2CCCCC2)Oc2ccc(NC(=O)Nc3ccc(C(F)(F)F)cc3)cc2C1=O,-,0,2.3,-,0,0
C[C@H](CO)N1C[C@H](C)[C@@H](CN(C)S(C)(=O)=O)Oc2ccc(NC(=O)Nc3ccc(C(F)(F)F)cc3)cc2C1=O,-,0,2.26,-,0,0
C[C@H](CO)N1C[C@H](C)[C@@H](CN(C)C(=O)Nc2ccc(C(F)(F)F)cc2)Oc2ccc(NC(=O)NC3CCCCC3)cc2C1=O,-,0,3.12,-,0,0
CC1COC(c2cccn2Cc2ccccc2Cl)=N1 (configuration not stated),0,0,0,0,0,0
C[C@@H]1CN([C@@H](C)CO)C(=O)c2cc(NC(=O)CCN3CCOCC3)ccc2O[C@@H]1CN(C)C(=O)Nc1ccccc1,-,0,0,-,0,0
COc1cc(NC(=O)C(Cc2ccccc2)n2cccc2)cc(OC)c1 (configuration not stated),-,0,2.1,-,0,0
Cc1nc(SCCC(=O)O)c2cc(-c3ccccc3)sc2n1,-,0,0,-,0,0
C[C@@H]1CN([C@@H](C)CO)C(=O)c2cc(NC(=O)Nc3ccccc3)ccc2O[C@H]1CN(C)C(=O)Nc1cccc2ccccc12,-,0,2.7,-,0,0
CCO[C@@H]1OC(C(=O)N2CCN(Cc3ccc4c(c3)OCO4)CC2)=C[C@H](c2csc3ccccc23)[C@H]1CCCO,0,0,0,0,0,0
CCN(C(=O)Cn1cnc2ccccc2c1=O)C1CCS(=O)(=O)C1 (configuration not stated),-,0,0,-,0,0
COc1ccc(CNCc2cccc3ccccc23)cc1,-,0,0,-,0,0
COc1ccc(NC(=O)Nc2ccc3c(c2)C(=O)N([C@H](C)CO)C[C@H](C)[C@@H](CN(C)S(=O)(=O)c2ccc(OC)cc2)O3)cc1,-,0,2.6,-,0,0
Cc1cc(NC(=O)Nc2ccccc2F)ccc1Br,0,0,3.05,0,0,0
CC(=O)Nc1ccc(S(=O)(=O)Nc2ccccn2)cc1,0,0,0,0,0,0
Cc1ccc(N2CC(C(=O)OCc3nnc(-c4ccccc4)o3)CC2=O)cc1 (configuration not stated),-,0,0,-,0,0
O=C(Nc1ccc([N+](=O)[O-])cc1Cl)c1cc(Cl)ccc1O,-,0,0,-,0,0
CCCCCCc1ccc(N2C[C@H](CCCCC)[C@@H](CC(=O)NCc3ccc(OC)cc3)C2=O)cc1,-,0,2.25,-,0,0
COc1ccc(/C=C/C(=O)OCC(=O)c2c(C)[nH]c3ccccc23)cc1OC,0,0,0,0,0,0
COc1ccccc1CNC(=O)CSCc1cnn(-c2ccccc2)c1-n1cccc1,0,0,0,3.6,0,0
CN(C)c1ccc(/C=C(/C(=O)c2ccc(Cl)cc2Cl)n2cncn2)cc1,0,0,0,0,42,0
SMILES,bIAP inh,hIAP inh,mIAP act,bIAP activator,mIAP inh,hIAP act
Cc1ccc(C(C)C)c(OCCNCc2ccccc2)c1,-,0,0,-,0,0
CCN1/C(=C\c2ccc3cc(C)ccc3[n+]2CC)Sc2cc(C)c(C)cc21,0,-,-,0,-,-
O=C(Nc1cccc(Cl)c1)NC1(C(=O)NCc2cccs2)CCCCC1,0,0,2.21,0,0,0
NC1=NC2(CCCCC2)n2c(nc3ccccc32)N1,0,0,0,2.2,0,0
NC1=NC2(CCN(Cc3ccccc3)CC2)n2c(nc3ccccc32)N1,0,0,0,3.5,0,0
COc1cccc(CNS(=O)(=O)c2cccc(S(=O)(=O)N3CCOCC3)c2)c1,0,0,0,0,0,0
COc1ccc(NC(=O)N(C)C[C@H]2Oc3ccc(NC(=O)Nc4ccc(C(F)(F)F)cc4)cc3C(=O)N([C@H](C)CO)C[C@@H]2C)cc1,-,0,2.1,-,0,0
O=C(Cc1csc(-c2ccccc2)n1)Nc1ccc(C(F)(F)F)cc1,0,0,0,0,0,0
C[C@H](CO)N1C[C@H](C)[C@@H](CN(C)S(=O)(=O)c2ccccc2)Oc2ccc(NC(=O)Nc3ccc4c(c3)OCO4)cc2C1=O,-,0,2.6,-,0,0
O=C(Nc1ccccc1)Nc1ccc(-n2ccc(C(F)(F)F)n2)cc1,-,0,2.4,-,0,0
CCC(=O)Nc1sc2c(c1C#N)CCC2,0,0,0,0,0,0
COc1ccc(-c2nnn(CC(=O)N(Cc3cccs3)C(C)C(=O)NC3CCCC3)n2)cc1OC (configuration not stated),0,0,0,0,0,0
CCC(=O)NNc1ncnc2c1cnn2-c1cccc(C)c1,0,0,0,0,0,0
CCCCCCCCn1ccc(=N)cc1,-,0,0,-,0,0
CCOC(=O)c1ccc(N2CCN(c3ccc(F)cc3)CC2)c(NC(=O)Nc2cccc(OC)c2)c1,0,0,2.84,0,0,0
O=C(NN=C1CCCC1)c1sc2ccccc2c1Cl,0,0,0,0,0,0
O=C(C[n+]1ccn(CCCNP2(=O)C=C(c3ccccc3)OC(c3ccccc3)=C2)c1)c1cccs1,0,0,0,0,0,0
O=C1c2ccccc2-c2onc3c(N4CCN(CCO)CC4)cc(N4CCN(C(=O)c5ccco5)CC4)c1c23,-,0,0,-,0,0
CC(C)COc1ccc(CNC(=S)NCc2ccccc2)cc1,0,0,3.7,0,0,0
CCCc1ccc(C(C)NC(=S)NCc2ccc(F)cc2)cc1 (configuration not stated),-,0,2.96,-,0,0
Nn1c(-c2ccccc2Cl)nnc1-c1ccccc1Cl,0,0,0,2.6,0,0
COc1ccc(NS(=O)(=O)c2cc3c4c(c2)CCN4C(=O)CC3)c(OC)c1,-,0,0,-,0,0
CCN1C(=O)/C(=C/C=C2/SCCN2C)SC1=S,0,0,0,0,48.3,0

# Bioassay records as filed in PubChem BioAssay.
